Series [1] is described as follows: Partition coefficient (logP). Particulars: octanol/water. Type of series: physicochemical. The procedure, abridged:
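Partition between 1-octanol and buffer at pH 7.4, with solutions prepared in 1-octanol before buffer is added. Quantified by UV, using λmax and ε values measured in 1-octanol.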

Series [2] has as its system Mus musculus. The series is described as follows: Compound was tested for anticonvulsant activity after intraperitoneal injection into mice by using scPTZ screen test after 0.5 hr. Type of series: functional. Particulars: ip. In outline: (§1)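 Mice injected intraperitoneally at 30, 100 and 300 mg/kg and examined 0.5 and 4 h afterwards. Each entry is the minimum dose giving activity (MES protection, scPTZ protection, or rotorod failure for neurotoxicity) in half or more of the mice. Activity is called absent if nothing occurs at 300 mg/kg.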

The test system of series [3] is Rattus norvegicus. The series is described as follows: Compound was tested for anticonvulsant activity after Oral Administration into Rats by using MES screen test after 0.5h,dose 50 mg/kg; number of rats out of four which were protected. The class given is functional. The procedure, abridged:
(§2)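 Rats received the compound orally. […] Rats were tested in the MES screen at 0.25, 0.5, 1, 2 and 4 h. Each value is the number of rats protected out of 4. The test followed NINDS procedures.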

Series [4] in a line: Protection index = TD50/ED50. Type of series: ADME. Conditions: read-out: PI.
In series [5] the test system is Mus musculus. The series is described as follows: Anticonvulsant activity after intraperitoneal injection into mice by using MES screen test after 0.5 hr. Type of series: functional.
For series [6], the system named is Rattus norvegicus. The series is described as follows: Compound was tested for anticonvulsant activity after Oral Administration into Rats by using MES screen test after 1h,dose 50 mg/kg; number of rats out of four which were protected. Type of series: functional. In outline:
as §2

The test system of series [7] is Rattus norvegicus. The series is described as follows: Compound was tested for anticonvulsant activity after Oral Administration into Rats by using MES screen test after 4h,dose 50 mg/kg; number of rats out of four which were protected. The class given is functional. In outline:
as §2

The test system of series [8] is Rattus norvegicus. In words: Compound was tested for anticonvulsant activity after Oral Administration into rat by using MES screen test after 4 hr. The class given is functional. In outline: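 Rats dosed orally, typically at 50 mg/kg first, then mostly 12.5 mg/kg (some compounds at 30 mg/kg), and tested by maximal electroshock. Four rats per compound, scored at 0.25, 0.5, 1, 2 and 4 h as the number of rats protected out of 4.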

Series [9] deals with Mus musculus. The series is described as follows: Anticonvulsant activity after intraperitoneal injection into mice by using scPTZ screen test after 4 hr. Type of series: functional.
Series [10] is described as follows: Compound was tested for […] after intraperitoneal injection into mice by using neurotoxicity screen test after 2 hr. The class given is organism-based. Particulars: mouse, in vivo, ip. The procedure, abridged:
(§3)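 Quantitative intraperitoneal mouse testing in the MES, scPTZ or rotorod neurotoxicity screens at the peak time given for each compound (0.25–2 h). ED50 or TD50 reported in mg/kg with 95% CI and slope (SE).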

In series [11] the test system is Rattus norvegicus. The series is described as follows: Compound was tested for anticonvulsant activity after Oral Administration into Rats by using MES screen test after 0.25h,dose 50 mg/kg; number of rats out of four which were protected. Type of series: functional. In outline:
as §2

In series [12] the test system is Rattus norvegicus. The series is described as follows: Compound was tested for anticonvulsant activity after Oral Administration into Rats by using MES screen test after 2h,dose 50 mg/kg; number of rats out of four which were protected. Type of series: functional. In outline: as §2
Series [13] deals with Mus musculus. In words: Compound was tested for anticonvulsant activity after intraperitoneal injection into mice by using MES screen test after 1 hr. Particulars: ip. The class given is functional. The procedure, abridged: as §3
Series [14] can be described thus: Compound was tested for toxicity after oral administration in rat by using neurotoxicity screen test after 0.25-24 hr. The class given is organism-based. Conditions: in vivo. In outline: (§4)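 Rat neurotoxicity after oral dosing, observed at 0.25, 0.5, 1, 2, 4, 6, 8 and 24 h (8 h omitted for one compound).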
The subject of series [15] is Mus musculus. The series is described as follows: Anticonvulsant activity after intraperitoneal injection into mice by using scPTZ screen after 0.5 hr. The class given is functional.
For series [16], the system named is Mus musculus. The series is described as follows: Anticonvulsant activity after intraperitoneal injection into mice measured in a maximal electroshock scree (MES) screen. The class given is functional.
Series [17] relates to Rattus norvegicus. The series is described as follows: Compound was tested for anticonvulsant activity after Oral Administration into Rats by using MES screen test after 2h,dose 12.5 mg/kg; number of rats out of four which were protected. The class given is functional. In outline: as §2
Series [18] concerns Rattus norvegicus. In words: Compound was tested for anticonvulsant activity after Oral Administration into Rats by using MES screen test after 0.25h,dose 12.5 mg/kg; No activity was demonstarted. The class given is functional, organism-based. Also noted: dose 12.5 mg/kg. The procedure, abridged: as §2
In series [19] the test system is Rattus norvegicus. In words: Compound was tested for anticonvulsant activity after Oral Administration into Rats by using MES screen test after 4h,dose 12.5 mg/kg; number of rats out of four which were protected. The class given is functional. The procedure, abridged:
as §2

Series [20] has as its system Rattus norvegicus. The series is described as follows: Anticonvulsant activity after oral administration into rats. The class given is functional. Also noted: concentration or dose not given beside the values.
Series [21] has as its system Mus musculus. In words: Toxicity after intraperitoneal injection into mice by using toxicity screen test after 0.5 hr. The class given is organism-based. Conditions: in vivo, ip. The procedure, abridged: as §1
Series [22] concerns Mus musculus. In words: Compound was tested for toxicity after intraperitoneal injection into mice by using toxicity screen test after 4 hr. Type of series: organism-based. Conditions: in vivo, ip. The procedure, abridged:
as §1

The nature of series [23]: Compound was tested for toxicity after oral administration in rat by using neurotoxicity screen test after 2 hr. Type of series: organism-based. Conditions: in vivo. In outline: as §4
Series [24] relates to Rattus norvegicus. In words: Compound was tested for anticonvulsant activity after Oral Administration into Rats by using MES screen test after 1h,dose 12.50 mg/kg; number of rats out of four which were protected. Type of series: functional. Conditions: dose 12.5 mg/kg. In outline: as §2
For series [25], the system named is Rattus norvegicus. In words: Compound was tested for anticonvulsant activity after Oral Administration into Rats by using MES screen test after 0.25h,dose 12.50 mg/kg; number of rats out of four which were protected. Particulars: dose 12.5 mg/kg. The class given is functional. The procedure, abridged: as §2
A short description of series [26]: Compound was tested for toxicity after intraperitoneal injection into mice by using neurotoxicity screen test after 1 hr. The class given is organism-based. Particulars: mouse, in vivo, ip. The procedure, abridged:
as §3

Series [27] has as its system Rattus norvegicus. In words: Compound was tested for anticonvulsant activity after Oral Administration into Rats by using MES screen test after 4h,dose 12.50 mg/kg; number of rats out of four which were protected. Particulars: dose 12.5 mg/kg. The class given is functional. In outline: as §2
Series [28] deals with Rattus norvegicus. The series is described as follows: Compound was tested for anticonvulsant activity after Oral Administration into Rats by using MES screen test after 0.5h,dose 12.50 mg/kg; number of rats out of four which were protected. Type of series: functional. Particulars: dose 12.5 mg/kg. The procedure, abridged:
as §2

The nature of series [29]: Protection index = TD50/ED50 (MES). Conditions: mouse, in vivo; read-out: PI.
Series [30] has as its system Rattus norvegicus. The series is described as follows: Compound was tested for anticonvulsant activity after Oral Administration into Rats by using MES screen test after 2h,dose 12.50 mg/kg; number of rats out of four which were protected. Type of series: functional. Conditions: dose 12.5 mg/kg. The procedure, abridged: as §2
In series [31] the test system is Mus musculus. The series is described as follows: Compound was tested for anticonvulsant activity after intraperitoneal injection into mice by using MES screen test after 0.5 hr. The class given is functional. Particulars: ip. In outline:
as §1

Series [32] relates to Mus musculus. The series is described as follows: Compound was tested for anticonvulsant activity after intraperitoneal injection into mice by using MES screen test after 4 hr. Conditions: ip. Type of series: functional. The procedure, abridged: as §1
The nature of series [33]: Compound was tested for toxicity after intraperitoneal injection into mice by using neurotoxicity screen test after 4 hr. Type of series: organism-based. Conditions: mouse, in vivo, ip. In outline: as §1
Series [34] deals with Mus musculus. In words: Compound was tested for anticonvulsant activity after intraperitoneal injection into mice by using scPTZ screen test after 1 hr. Particulars: ip. Type of series: functional. In outline: as §3
The test system of series [35] is Rattus norvegicus. The series is described as follows: Compound was tested for anticonvulsant activity after Oral Administration into Rats by using MES screen test after 1h,dose 12.5 mg/kg; number of rats out of four which were protected. Type of series: functional. The procedure, abridged: as §2

Broadly, the logP is the decadic logarithm of the partition coefficient of the neutral form, usually between octanol and water. By ED50 is commonly meant the dose that gives a 50% effect, or the effect in half of the subjects. In general, TD50 refers to the dose at which the toxic effect under study appears in half of the subjects.

Turning to `NC(=O)N/N=C/c1ccc(Oc2ccc(F)c(F)c2)cc1`, the logP in [1] amounted to 2.76. The ED50 in the series on Mus musculus [2] is 72.8 mg/kg; with Rattus norvegicus [8] it was 2.37 mg/kg; in the series on Mus musculus [13], 14.5 mg/kg. In addition, the Activity in the series on Rattus norvegicus [3] is recorded as 4; in the series on Rattus norvegicus [6], 4; with Rattus norvegicus [7], 4; with Rattus norvegicus [11] it was 2; with Rattus norvegicus [12] it was 4. Further, the selectivity ratio in series [4] amounted to 1.3. In addition, the Dose came out at 100 mg/kg in the series on Mus musculus [5], 300 mg/kg in the series with Mus musculus [9], 30 mg/kg with Mus musculus [15] and 30 mg/kg in the series on Mus musculus [16]. The TD50 at 2 h in series [10] amounted to 94.8 mg/kg. The TD50 in series [14] is > 500 mg/kg.

In the case of `NC(=O)N/N=C/c1ccc(Oc2c(F)cccc2F)cc1`, the Activity in the series with Rattus norvegicus [17] is 4; in the series with Rattus norvegicus [18], “No activity”; in the series on Rattus norvegicus [19], 4; with Rattus norvegicus [20], 2. Besides, the Dose with Mus musculus [5] came out at 30 mg/kg; in the series with Mus musculus [9], 300 mg/kg; with Mus musculus [21] it was 300 mg/kg; in the series with Mus musculus [22], 300 mg/kg; in the series with Mus musculus [15] it was 300 mg/kg; in the series with Mus musculus [16], 30 mg/kg. This molecule came in with an ED50 with Rattus norvegicus [8] of 5.53 mg/kg. Besides, the TD50 at 2 h is 125 mg/kg in series [10] and > 500 mg/kg in series [23].

Take `NC(=O)N/N=C/c1ccc(Oc2cc(F)cc(F)c2)cc1`: the Activity in the series on Rattus norvegicus [24] came out at 4; with Rattus norvegicus [25], 1; with Rattus norvegicus [27], 4; in the series on Rattus norvegicus [28], 3; in the series with Rattus norvegicus [30] it was 4. Besides, in [26], the TD50 at 1 h was 68.8 mg/kg. Besides, the Dose in the series on Mus musculus [5] was 30 mg/kg; in the series with Mus musculus [21], 300 mg/kg; in the series with Mus musculus [22], 300 mg/kg; in the series with Mus musculus [15], 100 mg/kg; in the series on Mus musculus [16], 30 mg/kg. Further, in series [29], the selectivity ratio was 5.58. The molecule also came in with an ED50 in the series with Mus musculus [31] of 12.3 mg/kg.

In the case of `CCC(C)c1ccc(Oc2ccc(/C=N\NC(N)=O)cc2)cc1` (stereo not drawn), the ED50 with Mus musculus [32] came out at 13.4 mg/kg; with Mus musculus [34] it was 86.9 mg/kg; in the series with Rattus norvegicus [8], 3.21 mg/kg. Besides, the Activity in the series with Rattus norvegicus [17] was 3; with Rattus norvegicus [18], “No activity”; in the series on Rattus norvegicus [19] it was 4; in the series on Rattus norvegicus [20], 2; in the series with Rattus norvegicus [35], 2. The molecule further registered a TD50 at 4 h in series [33] of 131 mg/kg. The selectivity ratio in [4] worked out at 1.51. In addition, the Dose with Mus musculus [5] was found to be 100 mg/kg; in the series with Mus musculus [9], 100 mg/kg; in the series with Mus musculus [21], 300 mg/kg; in the series with Mus musculus [22], 100 mg/kg; in the series with Mus musculus [16], 30 mg/kg. For the same molecule, the TD50 in [14] is > 322 mg/kg.

For the origin of these results see ChEMBL document CHEMBL1129428 (J Med Chem, 1996).
